ChEMBL document CHEMBL1152469, “Telithromycin resistance in Streptococcus pneumoniae is conferred by a deletion in the leader sequence of erm(B) that increases rRNA methylation” (2008)
Converted amounts (≈) assume the structure as drawn.

How the values were obtained:
Type in all cases: functional
Streptococcus pneumoniae [1] = experiment: Antimicrobial activity against telithromycin-resistant Streptococcus pneumoniae isolate P1501016 by agar dilution method
In short: (§1)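 Agar dilution MICs per CLSI agar plate preparation, plates containing 5% horse blood, incubated in ambient air 20-24 h; MICs interpreted with CLSI broth microdilution breakpoints (telithromycin ≤1 µg/ml S, 2 I, ≥4 R). Reference strain S. pneumoniae ATCC49619. Induction testing run without and with erythromycin (0.25 µg/ml).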

Streptococcus pneumoniae [2] = experiment: Antimicrobial activity against wild-type Streptococcus pneumoniae PC13 by agar dilution method
In short: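 Agar dilution MICs on plates prepared per CLSI guidance and containing 5% horse blood. Plates incubated in ambient air for 20-24 h. Interpretation used CLSI broth microdilution breakpoints, with S. pneumoniae ATCC49619 as reference strain.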

Streptococcus pneumoniae [3] = experiment: Antimicrobial activity against Streptococcus pneumoniae PC13 transformant harboring 136-bp deletion in erm(B) gene by agar dilution method; in short: as §1
Streptococcus pneumoniae [4] = experiment: Increase in dimethylation at position A2058 of 23S rRNA of Streptococcus pneumoniae PC13 transformant harboring 136-bp deletion in erm(B) gene at 0.25 ug/ml by phosphorimager scanning relative to baseline
In short: (§2)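 Cells grown in TSB at 37°C, 5% CO2 to OD600 0.2, untreated or with telithromycin (0.008 µg/ml) or erythromycin (0.25 µg/ml), three cultures per condition. Total RNA extracted. Primer extension across G2061-U2079 of 23S rRNA on 1.5 pmol rRNA with reverse transcriptase, ddGTP mix in test samples, done in triplicate. Products run on denaturing polyacrylamide gels, quantified by phosphorimager as % A2058 dimethylation.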

Streptococcus pneumoniae [5] = experiment: Increase in lag phase of growth for telithromycin-resistant Streptococcus pneumoniae isolate P1501016 assessed as doubling time at 1 ug/ml
In short: (§3)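 Inoculated from glycerol stocks 1:100 into TSB with or without erythromycin (1 µg/ml), 37°C in 5% CO2. OD600 read every 30 min; doubling time calculated over exponential growth.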

Streptococcus pneumoniae [6] = experiment: Increase in dimethylation at position A2058 of 23S rRNA of Streptococcus pneumoniae isolate P1501016 at 0.25 ug/ml by phosphorimager scanning relative to baseline
In short: (§4)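 Cells grown in Tryptone Soya Broth at 37°C, 5% CO2 to OD600 0.2, either untreated, with telithromycin 0.008 µg/ml, or with erythromycin 0.25 µg/ml. Total RNA extracted. A primer complementary to 23S rRNA G2061-U2079 was extended by reverse transcriptase on 1.5 pmol rRNA with dTTP, dCTP and ddGTP. Triplicate reactions run on denaturing gels beside a sequencing ladder and quantified by phosphorimager.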

Streptococcus pneumoniae [7] = experiment: Increase in erm(B) mRNA expression in Streptococcus pneumoniae […] transformant harboring 136-bp deletion in erm(B) gene at 0.25 ug/ml by qRT-PCR relative to baseline
In short: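 Strains grown in TSB at 37°C, 5% CO2 to OD600 0.2, untreated or with erythromycin (0.25 µg/ml), three cultures per condition. Cells stabilised in RNAProtect before RNA extraction. erm(B) mRNA quantified relative to the untreated culture. Means compared by paired t test at the 95% level.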

Streptococcus pneumoniae [8] = experiment: Increase in erm(B) mRNA expression in wild type Streptococcus pneumoniae PC13 at 0.25 ug/ml by qRT-PCR relative to baseline
In short: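 Cultures grown in triplicate in Tryptone Soya Broth at 37°C, 5% CO2 to OD600 0.2, without antibiotic or with erythromycin 0.25 µg/ml. Cells stabilised in RNAProtect, then RNA extracted for relative quantification of erm(B) mRNA against untreated cells.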

Streptococcus pneumoniae [9] = experiment: Increase in lag phase of growth for wild type Streptococcus pneumoniae PC13 assessed as doubling time at 1 ug/ml
In short: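 Glycerol stocks diluted 1:100 into Tryptone Soya Broth with or without erythromycin 1 µg/ml and incubated at 37°C, 5% CO2. OD600 read every 30 min, and doubling time calculated over exponential growth.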

Streptococcus pneumoniae [10] = experiment: Increase in lag phase of growth for Streptococcus pneumoniae PC13 transformant harboring 136-bp deletion in erm(B) gene assessed as doubling time at 1 ug/ml; in short: as §3
Streptococcus pneumoniae [11] = experiment: Increase in erm(B) mRNA expression in Streptococcus pneumoniae PC13 transformant harboring 136-bp deletion in erm(B) gene at 0.008 ug/ml by qRT-PCR relative to baseline
In short: (§5)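 Cells grown in Tryptone Soya Broth at 37°C, 5% CO2 to OD600 0.2, in triplicate cultures per strain, without antibiotic or with telithromycin 0.008 µg/ml (erythromycin 0.25 µg/ml as a further condition). Cultures were then stabilised in RNAProtect Bacteria Reagent and pelleted. Total RNA was extracted and erm(B) mRNA quantified relative to untreated cultures.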

Streptococcus pneumoniae [12] = experiment: Increase in dimethylation at position A2058 of 23S rRNA of wild type Streptococcus pneumoniae PC13 at 0.008 ug/ml by phosphorimager scanning relative to baseline; in short: as §4
Streptococcus pneumoniae [13] = experiment: Increase in dimethylation at position A2058 of 23S rRNA of wild type Streptococcus pneumoniae PC13 at 0.25 ug/ml by phosphorimager scanning relative to baseline; in short: as §4
Streptococcus pneumoniae [14] = experiment: Increase in erm(B) mRNA expression in wild-type Streptococcus pneumoniae PC13 at 0.008 ug/ml by qRT-PCR relative to baseline; in short: as §5
Streptococcus pneumoniae [15] = experiment: Increase in dimethylation at position A2058 of 23S rRNA of Streptococcus pneumoniae isolate P1501016 at 0.008 ug/ml by phosphorimager scanning relative to baseline; in short: as §4
Streptococcus pneumoniae [16] = experiment: Increase in dimethylation at position A2058 of 23S rRNA of Streptococcus pneumoniae PC13 transformant harboring 136-bp deletion in erm(B) gene at 0.008 ug/ml by phosphorimager scanning relative to baseline; in short: as §2

Molecule `CN(C)[C@@H]1C(O)=C(C(N)=O)C(=O)[C@@]2(O)C(O)=C3C(=O)c4c(O)cccc4[C@@](C)(O)[C@H]3C[C@@H]12` [TETRACYCLINE] has an MIC (Streptococcus pneumoniae [1]) of 4 µg/mL (≈ 9 µM), an MIC (Streptococcus pneumoniae [2]) of 16 µg/mL (≈ 36 µM) and an MIC (Streptococcus pneumoniae [3]) of 16 µg/mL (≈ 36 µM).
With `CCC[C@@H]1C[C@@H](C(=O)N[C@@H]([C@H]2O[C@H](SC)[C@H](O)[C@@H](O)[C@H]2O)[C@H](C)Cl)N(C)C1` [CLINDAMYCIN] the MIC (Streptococcus pneumoniae [1]) was greater than 256 µg/mL and the MIC (Streptococcus pneumoniae [2]) was greater than 256 µg/mL.
With `CC[C@H]1OC(=O)[C@H](C)[C@@H](O[C@H]2C[C@@](C)(OC)[C@@H](O)[C@H](C)O2)[C@H](C)[C@@H](O[C@@H]2O[C@H](C)C[C@H](N(C)C)[C@H]2O)[C@](C)(O)C[C@@H](C)C(=O)[C@H](C)[C@@H](O)[C@]1(C)O` [ERYTHROMYCIN] the Activity (Streptococcus pneumoniae [4]) was 72%, the Activity (Streptococcus pneumoniae [5]) was 43.3 min and the Activity (Streptococcus pneumoniae [6]) was 68%. For the same molecule, the MIC (Streptococcus pneumoniae [1]) was greater than 256 µg/mL, the “fold change (FC)” value (Streptococcus pneumoniae [7]) was 4.98 and the MIC (Streptococcus pneumoniae [2]) was greater than 256 µg/mL. The “fold change (FC)” value (Streptococcus pneumoniae [8]) was 2.57, the Activity (Streptococcus pneumoniae [9]) was 53 min and the Activity (Streptococcus pneumoniae [10]) was 52.5 min.
`CC[C@H]1OC(=O)[C@H](C)C(=O)[C@H](C)[C@@H](O[C@@H]2O[C@H](C)C[C@H](N(C)C)[C@H]2O)[C@](C)(OC)C[C@@H](C)C(=O)[C@H](C)[C@H]2N(CCCCn3cnc(-c4cccnc4)c3)C(=O)O[C@]12C` [TELITHROMYCIN] was tested, and the “fold change (FC)” value (Streptococcus pneumoniae [11]) was 1.31, the Activity (Streptococcus pneumoniae [12]) was 29% and the MIC (Streptococcus pneumoniae [1]) was 8 µg/mL (≈ 9.85 µM). It also gave an MIC (Streptococcus pneumoniae [2]) of 0.06 µg/mL (≈ 0.0739 µM), an MIC (Streptococcus pneumoniae [3]) of 16 µg/mL (≈ 19.7 µM) and an Activity (Streptococcus pneumoniae [13]) of 46%. For the same molecule, the “fold change (FC)” value (Streptococcus pneumoniae [14]) was 0.66, the Activity (Streptococcus pneumoniae [15]) was 66% and the Activity (Streptococcus pneumoniae [16]) was 64%.
`CC[C@H]1OC(=O)[C@H](C)[C@@H](O[C@H]2C[C@@](C)(OC)[C@@H](O)[C@H](C)O2)[C@H](C)[C@@H](O[C@@H]2O[C@H](C)C[C@H](N(C)C)[C@H]2O)[C@](C)(OC)C[C@@H](C)C(=O)[C@H](C)[C@@H](O)[C@]1(C)O` [CLARITHROMYCIN] showed an MIC (Streptococcus pneumoniae [1]) greater than 256 µg/mL and an MIC (Streptococcus pneumoniae [2]) greater than 256 µg/mL.
